High-throughput results: PubChem, several laboratories
AHR act = activates the human aryl hydrocarbon receptor. AHR-responsive luciferase reporter cells, luminescence. activation, % at 5 µM. hit rate 2.5% among 320,000. AID 2796; in the data active = activation above about 47%;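 also: 0% = vehicle wells and 100% = reference agonist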
ABCB6 inh MLPCN = human ABCB6 transporter inhibition | hit rate 0.19% among 360,000 | K562-ABCB6 porphyrin accumulation, flow cytometry, 1 h; stronger effect = lower value | Q9NP58 | fluorescence ratio to DMSO, % at 10 µM;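 active = fluorescence ratio to DMSO below 75%, the collection mean minus 3 SD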;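 also: signal is porphyrin accumulated inside mitochondria; 100% equals median channel fluorescence of DMSO control wells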
Target sequence (Q9NP58 whole entry, looked up): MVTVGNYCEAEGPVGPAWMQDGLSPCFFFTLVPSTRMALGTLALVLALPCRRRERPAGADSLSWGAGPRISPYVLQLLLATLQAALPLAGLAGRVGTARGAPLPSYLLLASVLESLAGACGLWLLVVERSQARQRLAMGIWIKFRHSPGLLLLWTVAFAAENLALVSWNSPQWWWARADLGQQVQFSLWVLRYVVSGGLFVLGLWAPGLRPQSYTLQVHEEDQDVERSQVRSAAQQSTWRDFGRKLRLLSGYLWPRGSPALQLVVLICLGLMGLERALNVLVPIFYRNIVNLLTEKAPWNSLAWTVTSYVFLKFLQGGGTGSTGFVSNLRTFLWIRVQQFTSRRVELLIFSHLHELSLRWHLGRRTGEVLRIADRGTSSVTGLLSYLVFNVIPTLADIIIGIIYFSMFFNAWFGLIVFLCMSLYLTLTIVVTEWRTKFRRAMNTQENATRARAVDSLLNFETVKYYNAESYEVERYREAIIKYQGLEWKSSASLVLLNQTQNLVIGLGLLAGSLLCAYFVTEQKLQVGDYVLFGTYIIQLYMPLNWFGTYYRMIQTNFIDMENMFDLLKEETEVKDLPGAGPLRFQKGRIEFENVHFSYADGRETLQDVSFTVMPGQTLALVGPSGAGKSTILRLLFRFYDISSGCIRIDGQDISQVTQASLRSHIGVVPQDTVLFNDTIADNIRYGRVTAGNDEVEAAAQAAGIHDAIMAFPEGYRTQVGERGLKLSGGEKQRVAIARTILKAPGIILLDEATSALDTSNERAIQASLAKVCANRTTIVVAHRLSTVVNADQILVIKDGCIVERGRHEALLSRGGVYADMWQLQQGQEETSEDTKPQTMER
STAT3 activator = increases IL-6 driven STAT3 reporter signal | U3A cells, IL-6 STAT3-luciferase reporter, luminescence; 100% = signal with IL-6 EC80 alone | activation (% of control), % at 5.6 µM | hit rate 0.91% among 190,000;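 active = activation above the screen-wide mean of compound activation plus 3 SD, cut at about 130% in these data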;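 also: 0% = background luminescence of wells with medium and substrate only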
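System – human U3A cells carrying STAT3-luciferase construct · Probe or stimulus – Interleukin-6, 33 ng/mL · Schedule – compound 1 h, then IL-6 6 h at 37 °C · Signal – luminescence from STAT3-driven luciferase reporter · Evaluation – percent of IL-6-only median luminescence · Benchmarks – IL-6-only high control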
GAA850 FXN act = frataxin GAA850 promoter activation. HEK293 lucGAA850 FXN promoter luciferase reporter, 24 h; percent of 10 µM SAHA response. hit rate 0.56% among 360,000. activation, % at 6 µM;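 active = activation above the average of all compounds screened plus 3 SD, cutoff fixed separately per campaign, cut at about 7.5% in these data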;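 also: 0% = DMSO wells and 100% = 10 µM SAHA wells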
The depositor's hits bear a star; · = no result shown. In the library only some 3.3% were active in any assay of this set; here they are far more common.

SMILES	AHR act	ABCB6 inh MLPCN	STAT3 activator	GAA850 FXN act
Cc1ccc(C(=O)c2c3ccc(C(F)(F)F)cc3nn2CCC(N)=O)cc1	65.0*	98.0	·	5.2
O=C(Nc1ccccc1N1CCCC1)C1CC(=O)N(Cc2ccccc2)C1 (stereo not drawn)	6.7	102.0	·	-0.1
O=C(c1cc2cc(F)ccc2[nH]1)N1CCCC(Nc2ccc(F)cc2)C1 (stereo not drawn)	62.8*	87.0	·	1.2
COc1ccc2c(c1OC)C(=O)N(c1cccc(C)c1)C2	-2.6	93.0	83.6	3.6
Cc1ccc([N+](=O)[O-])cc1NC(=O)c1ccc(C(C)(C)C)cc1	71.2*	98.0	102.9	-1.9
Fc1ccc(Nc2ccc(-c3ccc(F)cc3)nn2)cc1	-4.3	97.0	97.7	2.9
O=C(Nc1ccccc1N1CCOCC1)c1ccccc1NS(=O)(=O)c1ccc(F)cc1	2.1	88.0	97.7	0.1
Cc1ccc(CNC(=O)COc2cccc3c2OC(C)(C)C3)cc1	·	98.0	·	0.7
Cc1ccc(NC(=O)OCC(F)(F)C(F)F)cc1NC(=O)OCC(F)(F)C(F)F	55.0*	95.0	107.9	1.0
Cc1ccc(F)c(S(=O)(=O)NC(=O)C2(C)CCN2C(=O)CC2CCCCC2)c1 (stereo not drawn)	·	90.0	·	1.3
O=C(Nc1ccccc1Cl)C(=O)c1cn(CC(=O)N2CCOCC2)c2ccccc12	73.2*	105.0	·	4.0
O=C(CNC(=O)c1ccccc1F)OCc1nc2ccccc2s1	14.8	100.0	129.5	0.2
COc1ccc2c(c1)[nH]c(=O)c1sc3ccccc3c12	40.8	106.0	174.1*	1.3
CCOc1ccc(NC(=O)CN(C)CC(=O)Nc2ccccc2SC)cc1OCC	15.2	99.0	111.6	1.2
NC(=S)N/N=C/c1ccc(Br)o1	-1.6	97.0	102.1	-1.3
COc1ccccc1CNC(=O)c1cnc2sccn2c1=O	53.1*	99.0	·	-1.3
O=C(NC1CC2CCCC(C1)N2Cc1ccccc1)c1cccc(Cl)c1 (stereo not drawn)	1.6	101.0	·	-1.0
CCn1c(/C=C/c2cc[n+](C)cc2)nc2ccccc21	-0.6	92.0	·	2.3
COc1cc(Cl)ccc1NC(=O)COc1ccccc1C(=O)NN	76.5*	94.0	90.8	2.6
COc1ccccc1NC(=O)c1c[nH]c2ccccc12	60.5*	101.0	·	1.3
O=c1c2oc3ccccc3c2[nH]c(=S)n1-c1ccc(F)cc1	57.2*	98.0	104.8	1.1
CCC(C)NC(=O)CSc1ncccc1C(=O)O (stereo not drawn)	0.8	103.0	105.4	2.2
O=C(CCc1nc2ccccc2c(=O)[nH]1)Nc1cccc(S(=O)(=O)N2CCOCC2)c1	1.7	91.0	·	0.8
COc1cccc(N=c2oc3ccc(OC)cc3cc2-c2nc3ccccc3[nH]2)c1	53.1*	94.0	151.4*	3.9
Cc1ccc(C)c2sc(N)nc12	2.3	93.0	89.3	3.4
SMILES	AHR act	ABCB6 inh MLPCN	STAT3 activator	GAA850 FXN act
c1csc(-c2cn3ccc4ccccc4c3n2)c1	57.2*	100.0	171.2*	4.8
CN(C)/C=N/c1c(C#N)cnn1-c1ncnc2sc(-c3ccccc3)cc12	57.7*	102.0	89.5	1.5
CSc1ccccc1C(=O)Nc1ccc2c(c1)OCO2	54.0*	101.0	85.6	-1.3
CCOC(=O)C1(CC2CCCCO2)CCN(S(=O)(=O)c2cc(C)cs2)CC1 (stereo not drawn)	1.8	99.0	102.7	-0.3
CC(C)(C)C1c2[nH]c3ccccc3c2CCN1CCCn1cccn1 (stereo not drawn)	11.2	97.0	108.0	1.2
Cc1ccc(-c2nc3cc(N)ccc3o2)cc1	72.8*	99.0	51.0	0.0
CCCCCOC(=O)c1[nH]c2c(c1C)C(=O)CC(c1ccco1)C2 (stereo not drawn)	139.5*	103.0	121.1	-1.1
CC(=O)Nc1ccc(C=NNc2nnc(NN=Cc3ccc(NC(C)=O)cc3)c3ccccc23)cc1	·	101.0	·	-6.6
N#Cc1sc2nc(-c3ccccc3)cc(-c3ccco3)c2c1N	29.1	130.0	90.9	-2.0
COc1ccc(C(=O)Nc2nnc(C(F)(F)F)s2)cc1	58.6*	97.0	89.8	2.7
Cc1ccc2nc(C)cc(N/N=C/c3cccc(O)c3)c2c1	12.8	97.0	·	0.6
COc1cc(/C=N/NC(=O)c2ccoc2C)cc(OC)c1OC	36.8	102.0	119.7	-0.3
COc1cc(Nc2nnc(C)s2)c(Cl)cc1Cl	71.2*	91.0	82.4	0.6
O/N=C/c1cn(-c2ccccc2)nc1-c1cccnc1	51.2*	97.0	100.5	-0.3
COC(=O)c1c(C)[nH]c(O)c1C=Nc1ccc(C(C)C)cc1	90.4*	115.0	113.5	3.5
CCN(CC(=O)NCc1ccc(F)cc1)C(=O)c1ccc2c(c1)OCO2	2.0	102.0	·	0.5
O=C(CC(C(=O)O)c1c[nH]c2ccccc12)c1ccccc1 (stereo not drawn)	25.5	105.0	135.6*	-0.4
CC(=O)Nc1cccc(NC(=O)CSc2nc3c(c(=O)n(C)c(=O)n3C)n2C)c1	0.7	167.0	·	-0.5
Cc1cc2c(cc1C)C(c1ccccc1OC(C)C)CC(=O)N2 (stereo not drawn)	51.5*	103.0	·	-3.4
Cc1ccc(C(=O)Nc2cccc(C(F)(F)F)c2)cc1Nc1ccccn1	50.4*	90.0	·	2.9
Nc1nc(SCCO)[nH]c(=O)c1NC(=O)c1ccco1	0.5	100.0	·	-1.3
O=C(CNc1ccccc1)c1ccc([N+](=O)[O-])cc1	63.4*	107.0	112.6	3.4
c1ccc2[nH]c(CSc3ncnc4c3oc3ccccc34)nc2c1	52.8*	98.0	114.0	4.7
COc1cccc2c1nc(C)c1cc(C)oc12	62.1*	97.0	98.3	1.0
c1ccc(OCc2nc3ccccc3s2)cc1	16.4	101.0	109.0	5.6
SMILES	AHR act	ABCB6 inh MLPCN	STAT3 activator	GAA850 FXN act
Cc1ccc(C(=O)Nc2cccc(C(F)(F)F)c2)cc1NC(=O)c1c[nH]c2cc(C(F)(F)F)ccc2c1=O	58.2*	99.0	·	1.7
O=C(Nc1c(Cl)cc(Cl)cc1C(=O)NCCN1CCOCC1)c1ccc(Cl)cc1Cl	34.8	97.0	112.4	2.0
COc1ccc(-c2nc3cnccn3c2Nc2ccc(C)cc2)cc1	65.3*	97.0	92.0	3.5
Cn1c(=O)c2ccccc2n(Cc2ccccc2F)c1=O	0.7	93.0	91.3	3.3
Brc1c(CSc2nncn2-c2ccccc2)nc2sccn12	5.4	99.0	100.7	0.1
Cc1ccc(S(=O)(=O)N2CCN(C(=O)c3cc4c(s3)CCCC4)CC2)c(C)c1	-2.3	104.0	·	-1.5
CC(OC(=O)C1CC1)C(=O)Nc1ccc([N+](=O)[O-])cc1Cl (stereo not drawn)	-2.6	103.0	92.3	1.5
O=C1C(c2c(O)[nH]c3ccccc23)=Nc2ccccc21	59.7*	106.0	·	-1.3
O=[N+]([O-])c1ccc(Oc2cccc3cccnc23)c([N+](=O)[O-])c1	53.1*	212.0	102.1	2.4
COc1ccc(NC(=S)N2CCN(CCN3C(=O)c4cccc5cccc(c45)C3=O)CC2)cc1	96.9*	89.0	90.3	0.7
COCCNC(=S)N1CCN(S(C)(=O)=O)CC1	2.4	98.0	100.8	2.8
C#Cc1cccc(Nc2nc(NCc3ccccc3OC)nc3ccsc23)c1	·	96.0	·	-1.2
